# In the library only some 2.5% were active in any assay of this set; here they are far more common.
# SR-BI HDL uptake: mouse SR-BI HDL lipid transfer inhibition. 320,000 compounds, 0.96% hits. Q61009. ldlA[mSR-BI] CHO cells, DiI-HDL uptake fluorescence, 3 h. inhibition, % at 12.5 µM;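 active = mean replicate inhibition of at least 70% and a set share of replicates each scoring 70 or more; inconclusive = meets just one of the two criteria; inactive = fails both criteria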;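 also: 0% = median of neutral control wells and 100% = median of positive control wells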
# CDK5 inh: CDK5/p35 (human) kinase inhibition; AID 488839; Recombinant CDK5/p35, ADP-Glo luminescence, 60 min; inhibition, % at 10 µM; Q00535+Q15078; 330,000 compounds, 0.01% hits;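 active = highest replicate inhibition of at least 50% and at least 75% of replicates reaching 50%; inconclusive = only one of the two criteria met; inactive = both criteria failed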;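 also: plate controls were DMSO neutral control for no effect and GW8510 at 10 µM for full effect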
# Target sequence (Q00535 whole entry, looked up): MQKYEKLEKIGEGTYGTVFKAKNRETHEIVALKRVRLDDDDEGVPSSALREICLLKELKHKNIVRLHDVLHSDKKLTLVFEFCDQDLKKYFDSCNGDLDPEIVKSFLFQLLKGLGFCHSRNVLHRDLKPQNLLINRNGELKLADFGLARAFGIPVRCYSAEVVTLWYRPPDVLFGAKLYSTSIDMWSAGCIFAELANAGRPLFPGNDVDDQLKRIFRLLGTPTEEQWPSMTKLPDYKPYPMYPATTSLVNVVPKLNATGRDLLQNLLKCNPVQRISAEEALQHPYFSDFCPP
# Target sequence (Q15078 whole entry, looked up): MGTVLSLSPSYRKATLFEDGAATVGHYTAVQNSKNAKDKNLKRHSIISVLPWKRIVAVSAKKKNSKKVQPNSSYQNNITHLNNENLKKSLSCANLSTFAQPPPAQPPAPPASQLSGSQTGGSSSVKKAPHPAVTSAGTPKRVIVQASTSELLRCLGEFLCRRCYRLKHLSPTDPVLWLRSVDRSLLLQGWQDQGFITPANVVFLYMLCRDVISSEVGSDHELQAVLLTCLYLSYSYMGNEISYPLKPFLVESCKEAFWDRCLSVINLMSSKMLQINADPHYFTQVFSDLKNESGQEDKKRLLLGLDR
# DYRK1A inh: blocks rat Dyrk1A kinase activity. Q63470. ADP-Glo luminescence, NFATc1 peptide. inhibition, % at 12.5 µM. 310,000 compounds, 0.43% hits. AID 504441;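 also: plate controls were vehicle with enzyme for no effect and no enzyme for full effect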
# SR-BI uptake up: activators of SR-BI mediated HDL lipid uptake; CHO ldlA[mSR-BI] cells, DiI-HDL uptake fluorescence, 3 h; 100 = double the neutral-control signal; 320,000 compounds, 0.096% hits; activation, % at 12.5 µM;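 active = mean replicate activation of at least 60% and every replicate at or above 60%; inconclusive = mean or all-replicate condition met, but not both; inactive = mean below 60% and not all replicates reaching 60%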;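 also: 0% = median plate neutral-control signal and 100% = twice that signal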
#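 Assay system: LDL receptor-deficient CHO ldlA cells overexpressing murine SR-BI / Medium: BSA-supplemented, HEPES-buffered Ham's F12, pH 7.4 / Probe or stimulus: DiI-labelled HDL at 10 µg/mL final / Timing: compound with DiI-HDL co-incubation, 3 h at 37 °C / Technique: bottom-read cell fluorescence after medium removal, ex 550/em 595 nm / Measure: HDL uptake via cellular fluorescence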
# dFosB activator: mouse delta FosB homodimer activation. P13346. purified delta FosB, TAMRA-CDK5 oligo fluorescence polarization; percent of positive-control signal above neutral wells. activation, % at 25 µM. 340,000 compounds, 0.99% hits. AID 493131;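 active = mean activation above about 17%, with every replicate also reaching it, limit read from the data, passing the limit was not always enough; inconclusive = only one of the two conditions met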
# NSD2 inh: blocks human histone methyltransferase NSD2 | O96028 | NSD2 peptide methylation, AlphaScreen, 120 min | inhibition, % at 12.5 µM | 310,000 compounds, 0.54% hits | AID 743445
# Numbers without * were called inactive; ? = inconclusive; . = no result shown. Rule as the data show it, unless noted: active = inhibition above about 50%; inactive = the rest.
SMILES,SR-BI HDL uptake,CDK5 inh,DYRK1A inh,SR-BI uptake up,dFosB activator,NSD2 inh
O=C(Nc1ccccc1OC(F)F)c1cc2c(s1)CCC2,38,0,3,-38,-11,1
O=C(N/N=C/c1c(O)ccc2ccccc12)c1cccnc1,51,2,-10,-51,11,-2
O=C(NCc1ccc(F)cc1)Nc1nnc([C@H]2C[C@H](O)[C@@H](CO)O2)s1,.,.,.,.,.,0
CCCCCCCCC(NC(=O)c1ccc(C#N)cc1)C(=O)NCCC (centres undefined),2,-1,-14,-2,2,.
Cc1cccc(C(=O)NN/C=C/C(=O)c2ccccc2)c1,89*,0,1,-89,2,4
O=C(Nc1cccc(-c2csc(Nc3ccccc3)n2)c1)c1cc([N+](=O)[O-])cc(C(F)(F)F)c1,97*,-2,-4,-97,-1,.
Cc1cccc(N2C(=O)CC(SC(=Nc3ccccc3)Nc3ccccc3)C2=O)c1 (centres undefined),74*,1,1,-74,0,-1
Cc1cccc(OCC(=O)N2CCN(c3nnc(-c4ccccc4)c4ccccc34)CC2)c1,80*,1,8,-80,-18,4
c1cc2c3c(cccc3c1)NC1(CCCC1)N2,-4,-2,.,4,63*,6
CN=C1S/C(=C\c2ccc(OCC(=O)OC)c(OC)c2)C(=O)N1C,-441,-1,0,441*,-5,-2
CC(=O)c1ccc(-c2ccc(C(=O)Nc3nc(-c4ccccn4)cs3)o2)cc1,81*,-1,19,-81,-34,6
CCOC(=O)C1(CCc2ccccc2)CCN(C(=O)C2CCOCC2)CC1,80*,-2,-1,-80,-8,10
NC(Cc1ccc(C(F)(F)F)cc1)c1csc(Nc2nccc(C(F)(F)F)n2)n1 (centres undefined),.,.,.,.,.,5
COc1ccc(/C=N/N=C2/NC(=O)C(CC(=O)NC(N)=O)S2)cc1 (centres undefined),-10,0,-2,10,19*,-1
Cc1cccc(NC(=O)CNC(=O)c2ccc3nc[nH]c3c2)c1C,-7,-1,11,7,-7,4
O=C(O)CCC(=O)OCCCc1cc2ccccc2c(=O)o1,6,-1,8,-6,-7,.
Cc1cc(=O)oc2c(C)c(OC(C)C(=O)NCc3ccccn3)ccc12 (centres undefined),19,1,-2,-19,-12,-2
CCn1c(SCc2nc3ccccc3c(=O)[nH]2)nc2ccccc2c1=O,7,-1,4,-7,3,0
CNc1nc(Nc2ccc(C)cc2C)c2sccc2n1,.,.,.,.,.,7
COc1cc(/C=C/c2ccc3cccc(O)c3n2)cc(Br)c1OC,82*,-1,1,-82,-6,-1
COc1ccccc1CCC(=O)Nc1ccc2c(c1)c(=O)n(C)n2Cc1cccc(C(F)(F)F)c1,.,.,.,.,.,0
COc1cc(-c2cc(C(=O)Nc3ccc(N4CCOCC4)cc3)c3ccccc3n2)cc(OC)c1OC,90*,1,11,-90,-4,3
Cc1cc(=O)[nH]c(SCC(=O)Nc2ccc(Cl)cc2)n1,.,.,.,.,.,2
Cc1cccc(N=C2C(=O)Nc3c(Cl)cccc32)c1,-46,0,1,46,1,3
O=C(N/N=C/c1ccccn1)c1cc(-c2cccc3ccccc23)n[nH]1,36,-1,23,-36,-24,1
SMILES,SR-BI HDL uptake,CDK5 inh,DYRK1A inh,SR-BI uptake up,dFosB activator,NSD2 inh
COc1cc(NC(=O)c2cc3c(C)nc4ccccc4c3o2)cc(OC)c1OC,73*,2,13,-73,1,.
COc1ccccc1N1CCN(C(=O)C2CCN(C(=O)c3ccccc3C)CC2)CC1,56,1,0,-56,-12,2
O=C(COC(=O)[C@@H]1CCCN1S(=O)(=O)c1ccccc1F)NCc1ccc2c(c1)OCO2,-21,0,1,21,-4,-3
Cc1sc2ncn(CC(=O)NCCc3ccccc3)c(=O)c2c1C,-26,-1,2,26,-1,0
COc1ccc2c(c1)CCc1cc(C(=O)N3CCN(c4ccc(N5CCOCC5)nn4)CC3)sc1-2,77*,2,7,-77,2,.
O=C(Nc1ccccc1Cl)c1c(F)c(F)c(F)c(F)c1F,-16,0,0,16,0,0
Cc1cc(N/N=C/c2ccc(O)cc2O)nc(-n2nc(C)cc2C)n1,94*,-2,-5,-94,5,6
O=C1Nc2ccccc2C1=Nc1cccc(Cl)c1,8,-5,9,-8,-2,9
CCOC(=O)CC(NS(=O)(=O)c1ccc(OC)c(OC)c1)c1cccc([N+](=O)[O-])c1 (centres undefined),-9,0,-2,9,2,0
Cc1ccc(S(=O)(=O)Nc2ccccc2N2CCCCC2)cc1,-16,-1,-1,16,-3,-3
Clc1ccc(Nc2nc(-c3cccnc3)cs2)cc1,39,1,3,-39,-2,0
CCOc1ccc(C(=O)NCC(=O)Nc2ccc(N3CCOCC3)cc2)cc1OCC,22,-1,-5,-22,-4,7
Cc1nnc(N2CCC(C(=O)NC3CCC(C)CC3)CC2)c2nn(-c3ccc(Cl)cc3)c(C)c12 (centres undefined),88*,-2,1,-88,-1,.
Oc1ccc(/C=N/Nc2nc(-c3ccc(Cl)cc3)cc(C(F)(F)F)n2)cc1,80*,1,1,-80,-7,.
CCc1cc2c(COC(=O)c3cc(S(=O)(=O)N4CCOCC4)ccc3F)cc(=O)oc2cc1O,78*,1,7,-78,0,-1
O=C(Nc1nc2ccccc2s1)c1ccc(F)cc1,37,-2,8,-24,-7,0
O=C(Cc1ccc(-n2c(=O)c3sccc3n(CC(=O)Nc3ccccc3)c2=O)cc1)NCc1ccco1,6,1,-1,-6,73*,-8
CN=C1S/C(=C/c2cc(C)n(-c3ccc(Cl)cc3F)c2C)C(=O)N1C,.,.,.,.,.,-2
O=S(=O)(c1cccs1)N1CCCc2ccccc21,7,1,4,-7,1,3
COc1cc(NC(=O)c2ccc(OCc3c(C)noc3C)c(OC)c2)cc(OC)c1,86*,0,-5,-86,-17,0
Cc1cc2nc[nH]c(=O)n2n1,.,.,.,.,.,-1
Cc1ccc(O)c(NC2=C(Cl)C(=O)N(Cc3ccccc3)C2=O)c1,77*,1,7,-77,-12,1

# Screens from PubChem.
